Assay results as given in ChEMBL document CHEMBL5058577, “EUbOPEN Chemogenomics Library 2 (Multiplex)” (2022).

Tested on: HEK-293T
Experiment: Multiplex assay against HEK293T
Assay type: toxicity, cell-based
Settings: human
Method in brief: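 Phenotypes for tubulin, mitochondrial mass and membrane permeability are expressed as per cents of healthy-nucleus cells. Cells were stained live at seeding with Hoechst33342, BioTracker Green Microtubule Cytoskeleton Dye, MitoTracker Red and Annexin V Alexa Fluor 680, then imaged after compound addition on a CQ1 microscope at 37°C and 5% CO2. Machine-learning gating in CellPathfinder separated Hoechst high-intensity objects from normal cells, divided normal cells by nuclear state (healthy, pyknosed, fragmented) and divided pyknosed cells into mitotic or apoptotic.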

[1] = 12 h, 1 µM, compound concentration 1 uM, replicate 1
[2] = 12 h, 1 µM, compound concentration 1 uM, replicate 2
[3] = 12 h, 10 µM, compound concentration 10 uM, replicate 1
[4] = 12 h, 10 µM, compound concentration 10 uM, replicate 2
[5] = 24 h, 1 µM, compound concentration 1 uM, replicate 1
[6] = 24 h, 1 µM, compound concentration 1 uM, replicate 2
[7] = 24 h, 10 µM, compound concentration 10 uM, replicate 1
[8] = 24 h, 10 µM, compound concentration 10 uM, replicate 2
[9] = 48 h, 1 µM, compound concentration 1 uM, replicate 1
[10] = 48 h, 1 µM, compound concentration 1 uM, replicate 2
[11] = 48 h, 10 µM, compound concentration 10 uM, replicate 1
[12] = 48 h, 10 µM, compound concentration 10 uM, replicate 2

OCCCNc1cc(-c2ccnc(Nc3cccc(Cl)c3)n2)ccn1
Population Apoptotic (%) [1]: 66% | Population Fragmented Nuclei (%) [1]: 9% | Population Healthy Nuclei (%) [1]: 66% | Population Hoechst High Intensity Objects (%) [1]: 14% | Population Membrane Permeable-Phenotype (%) [1]: 0% | Population Mitochondria Different-Phenotype (%) [1]: 82% | Population Mitotic Cells (%) [1]: 33% | Population Normal (%) [1]: 85% | Population Pyknosed Nuclei (%) [1]: 24% | Population Tubulin-Different-Phenotype (%) [1]: 75% | Total Cell Count [1]: 204 | Population Apoptotic (%) [2]: 65% | Population Fragmented Nuclei (%) [2]: 8% | Population Healthy Nuclei (%) [2]: 74% | Population Hoechst High Intensity Objects (%) [2]: 11% | Population Mitochondria Different-Phenotype (%) [2]: 88% | Population Mitotic Cells (%) [2]: 34% | Population Normal (%) [2]: 88% | Population Pyknosed Nuclei (%) [2]: 16% | Population Tubulin-Different-Phenotype (%) [2]: 57% | Total Cell Count [2]: 173 | Population Apoptotic (%) [3]: 78% | Population Fragmented Nuclei (%) [3]: 14% | Population Healthy Nuclei (%) [3]: 55% | Population Hoechst High Intensity Objects (%) [3]: 30% | Population Membrane Permeable-Phenotype (%) [3]: 1% | Population Mitochondria Different-Phenotype (%) [3]: 83% | Population Mitotic Cells (%) [3]: 21% | Population Normal (%) [3]: 69% | Population Pyknosed Nuclei (%) [3]: 30% | Population Tubulin-Different-Phenotype (%) [3]: 80% | Total Cell Count [3]: 249 | Population Apoptotic (%) [4]: 75% | Population Healthy Nuclei (%) [4]: 67% | Population Hoechst High Intensity Objects (%) [4]: 41% | Population Membrane Permeable-Phenotype (%) [4]: 10% | Population Mitochondria Different-Phenotype (%) [4]: 85% | Population Mitotic Cells (%) [4]: 25% | Population Normal (%) [4]: 58% | Population Pyknosed Nuclei (%) [4]: 18% | Population Tubulin-Different-Phenotype (%) [4]: 72% | Total Cell Count [4]: 224 | Population Apoptotic (%) [5]: 91% | Population Fragmented Nuclei (%) [5]: 10% | Population Healthy Nuclei (%) [5]: 66% | Population Hoechst High Intensity Objects (%) [5]: 14% | Population Membrane Permeable-Phenotype (%) [5]: 0% | Population Mitochondria Different-Phenotype (%) [5]: 80% | Population Mitotic Cells (%) [5]: 8% | Population Normal (%) [5]: 85% | Population Pyknosed Nuclei (%) [5]: 22% | Population Tubulin-Different-Phenotype (%) [5]: 61% | Total Cell Count [5]: 228 | Population Apoptotic (%) [6]: 77% | Population Fragmented Nuclei (%) [6]: 13% | Population Healthy Nuclei (%) [6]: 76% | Population Hoechst High Intensity Objects (%) [6]: 15% | Population Mitochondria Different-Phenotype (%) [6]: 86% | Population Mitotic Cells (%) [6]: 22% | Population Normal (%) [6]: 84% | Population Pyknosed Nuclei (%) [6]: 10% | Total Cell Count [6]: 202 | Population Apoptotic (%) [7]: 71% | Population Fragmented Nuclei (%) [7]: 16% | Population Healthy Nuclei (%) [7]: 44% | Population Hoechst High Intensity Objects (%) [7]: 41% | Population Membrane Permeable-Phenotype (%) [7]: 0% | Population Mitochondria Different-Phenotype (%) [7]: 85% | Population Mitotic Cells (%) [7]: 28% | Population Normal (%) [7]: 58% | Population Pyknosed Nuclei (%) [7]: 38% | Population Tubulin-Different-Phenotype (%) [7]: 88% | Total Cell Count [7]: 237 | Population Apoptotic (%) [8]: 78% | Population Fragmented Nuclei (%) [8]: 15% | Population Healthy Nuclei (%) [8]: 54% | Population Hoechst High Intensity Objects (%) [8]: 45% | Population Membrane Permeable-Phenotype (%) [8]: 3% | Population Mitochondria Different-Phenotype (%) [8]: 91% | Population Mitotic Cells (%) [8]: 21% | Population Normal (%) [8]: 54% | Population Pyknosed Nuclei (%) [8]: 29% | Population Tubulin-Different-Phenotype (%) [8]: 82% | Total Cell Count [8]: 207 | Population Apoptotic (%) [9]: 82% | Population Fragmented Nuclei (%) [9]: 12% | Population Healthy Nuclei (%) [9]: 51% | Population Hoechst High Intensity Objects (%) [9]: 18% | Population Membrane Permeable-Phenotype (%) [9]: 1% | Population Mitochondria Different-Phenotype (%) [9]: 88% | Population Mitotic Cells (%) [9]: 17% | Population Normal (%) [9]: 81% | Population Pyknosed Nuclei (%) [9]: 35% | Population Tubulin-Different-Phenotype (%) [9]: 68% | Total Cell Count [9]: 232 | Population Apoptotic (%) [10]: 61% | Population Fragmented Nuclei (%) [10]: 17% | Population Healthy Nuclei (%) [10]: 65% | Population Hoechst High Intensity Objects (%) [10]: 21% | Population Membrane Permeable-Phenotype (%) [10]: 0% | Population Mitochondria Different-Phenotype (%) [10]: 84% | Population Mitotic Cells (%) [10]: 38% | Population Normal (%) [10]: 78% | Population Pyknosed Nuclei (%) [10]: 17% | Population Tubulin-Different-Phenotype (%) [10]: 59% | Total Cell Count [10]: 193 | Population Apoptotic (%) [11]: 71% | Population Fragmented Nuclei (%) [11]: 16% | Population Healthy Nuclei (%) [11]: 46% | Population Hoechst High Intensity Objects (%) [11]: 57% | Population Membrane Permeable-Phenotype (%) [11]: 1% | Population Mitochondria Different-Phenotype (%) [11]: 78% | Population Mitotic Cells (%) [11]: 28% | Population Normal (%) [11]: 42% | Population Pyknosed Nuclei (%) [11]: 37% | Population Tubulin-Different-Phenotype (%) [11]: 76% | Total Cell Count [11]: 262 | Population Apoptotic (%) [12]: 83% | Population Fragmented Nuclei (%) [12]: 25% | Population Hoechst High Intensity Objects (%) [12]: 56% | Population Membrane Permeable-Phenotype (%) [12]: 8% | Population Mitochondria Different-Phenotype (%) [12]: 85% | Population Mitotic Cells (%) [12]: 16% | Population Normal (%) [12]: 43% | Population Pyknosed Nuclei (%) [12]: 28% | Population Tubulin-Different-Phenotype (%) [12]: 79% | Total Cell Count [12]: 238

CN1CCC(C(=O)c2cccc(NC(=O)c3c(F)cc(F)cc3F)n2)CC1
Population Apoptotic (%) [1]: 32% | Population Fragmented Nuclei (%) [1]: 5% | Population Healthy Nuclei (%) [1]: 82% | Population Hoechst High Intensity Objects (%) [1]: 8% | Population Membrane Permeable-Phenotype (%) [1]: 0% | Population Mitochondria Different-Phenotype (%) [1]: 51% | Population Mitotic Cells (%) [1]: 67% | Population Normal (%) [1]: 91% | Population Pyknosed Nuclei (%) [1]: 11% | Population Tubulin-Different-Phenotype (%) [1]: 31% | Total Cell Count [1]: 396 | Population Apoptotic (%) [2]: 52% | Population Hoechst High Intensity Objects (%) [2]: 7% | Population Mitochondria Different-Phenotype (%) [2]: 59% | Population Mitotic Cells (%) [2]: 47% | Population Normal (%) [2]: 92% | Population Pyknosed Nuclei (%) [2]: 12% | Population Tubulin-Different-Phenotype (%) [2]: 20% | Total Cell Count [2]: 352 | Population Apoptotic (%) [3]: 52% | Population Fragmented Nuclei (%) [3]: 6% | Population Healthy Nuclei (%) [3]: 80% | Population Hoechst High Intensity Objects (%) [3]: 8% | Population Membrane Permeable-Phenotype (%) [3]: 1% | Population Mitochondria Different-Phenotype (%) [3]: 55% | Population Mitotic Cells (%) [3]: 47% | Population Normal (%) [3]: 91% | Population Pyknosed Nuclei (%) [3]: 12% | Population Tubulin-Different-Phenotype (%) [3]: 50% | Total Cell Count [3]: 445 | Population Apoptotic (%) [4]: 53% | Population Hoechst High Intensity Objects (%) [4]: 10% | Population Membrane Permeable-Phenotype (%) [4]: 0% | Population Mitochondria Different-Phenotype (%) [4]: 77% | Population Mitotic Cells (%) [4]: 46% | Population Normal (%) [4]: 89% | Population Pyknosed Nuclei (%) [4]: 13% | Total Cell Count [4]: 401 | Population Apoptotic (%) [5]: 26% | Population Fragmented Nuclei (%) [5]: 11% | Population Healthy Nuclei (%) [5]: 74% | Population Hoechst High Intensity Objects (%) [5]: 4% | Population Membrane Permeable-Phenotype (%) [5]: 0% | Population Mitochondria Different-Phenotype (%) [5]: 30% | Population Mitotic Cells (%) [5]: 73% | Population Normal (%) [5]: 95% | Population Pyknosed Nuclei (%) [5]: 13% | Population Tubulin-Different-Phenotype (%) [5]: 20% | Total Cell Count [5]: 504 | Population Apoptotic (%) [6]: 42% | Population Fragmented Nuclei (%) [6]: 8% | Population Healthy Nuclei (%) [6]: 83% | Population Hoechst High Intensity Objects (%) [6]: 3% | Population Mitochondria Different-Phenotype (%) [6]: 39% | Population Mitotic Cells (%) [6]: 57% | Population Normal (%) [6]: 96% | Population Pyknosed Nuclei (%) [6]: 7% | Population Tubulin-Different-Phenotype (%) [6]: 17% | Total Cell Count [6]: 478 | Population Apoptotic (%) [7]: 25% | Population Fragmented Nuclei (%) [7]: 10% | Population Healthy Nuclei (%) [7]: 76% | Population Hoechst High Intensity Objects (%) [7]: 6% | Population Membrane Permeable-Phenotype (%) [7]: 0% | Population Mitochondria Different-Phenotype (%) [7]: 48% | Population Mitotic Cells (%) [7]: 75% | Population Normal (%) [7]: 93% | Population Pyknosed Nuclei (%) [7]: 13% | Population Tubulin-Different-Phenotype (%) [7]: 41% | Total Cell Count [7]: 583 | Population Apoptotic (%) [8]: 52% | Population Fragmented Nuclei (%) [8]: 8% | Population Healthy Nuclei (%) [8]: 81% | Population Hoechst High Intensity Objects (%) [8]: 8% | Population Mitochondria Different-Phenotype (%) [8]: 64% | Population Mitotic Cells (%) [8]: 47% | Population Normal (%) [8]: 91% | Population Pyknosed Nuclei (%) [8]: 9% | Population Tubulin-Different-Phenotype (%) [8]: 34% | Total Cell Count [8]: 467 | Population Apoptotic (%) [9]: 22% | Population Fragmented Nuclei (%) [9]: 11% | Population Healthy Nuclei (%) [9]: 80% | Population Hoechst High Intensity Objects (%) [9]: 3% | Population Membrane Permeable-Phenotype (%) [9]: 1% | Population Mitochondria Different-Phenotype (%) [9]: 19% | Population Mitotic Cells (%) [9]: 77% | Population Normal (%) [9]: 96% | Population Pyknosed Nuclei (%) [9]: 7% | Population Tubulin-Different-Phenotype (%) [9]: 12% | Total Cell Count [9]: 884 | Population Apoptotic (%) [10]: 34% | Population Fragmented Nuclei (%) [10]: 9% | Population Healthy Nuclei (%) [10]: 84% | Population Mitochondria Different-Phenotype (%) [10]: 24% | Population Mitotic Cells (%) [10]: 65% | Population Pyknosed Nuclei (%) [10]: 5% | Population Tubulin-Different-Phenotype (%) [10]: 10% | Total Cell Count [10]: 692 | Population Apoptotic (%) [11]: 30% | Population Fragmented Nuclei (%) [11]: 13% | Population Healthy Nuclei (%) [11]: 79% | Population Hoechst High Intensity Objects (%) [11]: 4% | Population Membrane Permeable-Phenotype (%) [11]: 0% | Population Mitochondria Different-Phenotype (%) [11]: 35% | Population Mitotic Cells (%) [11]: 69% | Population Normal (%) [11]: 95% | Population Pyknosed Nuclei (%) [11]: 7% | Population Tubulin-Different-Phenotype (%) [11]: 23% | Total Cell Count [11]: 803 | Population Apoptotic (%) [12]: 28% | Population Fragmented Nuclei (%) [12]: 10% | Population Healthy Nuclei (%) [12]: 81% | Population Hoechst High Intensity Objects (%) [12]: 7% | Population Mitochondria Different-Phenotype (%) [12]: 42% | Population Mitotic Cells (%) [12]: 71% | Population Normal (%) [12]: 92% | Population Tubulin-Different-Phenotype (%) [12]: 25% | Total Cell Count [12]: 671
